In ChEMBL document CHEMBL1143773, “Synthesis and studies on antidepressant and anticonvulsant activities of some 3-(2-furyl)-pyrazoline derivatives” (Eur J Med Chem, 2007):
Activity calls are given as the source filed them. No cut-off for these calls is given here.

Columns and labels:
Mus musculus [1] = assay: Anticonvulsant activity against metrazole-induced seizures in Albino mouse at 100 mg/kg, ip after 4 hrs by scMet assay; type: functional, organism-based; design: dose 100 mg/kg
Procedure, shortened: (§1)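 Phase I protocol of the NINCDS antiepileptic drug development programme in albino mice, covering MES, subcutaneous pentylenetetrazole (metrazol) and rotarod neurotoxicity. Doses were 30, 100 and 300 mg/kg, read at 1/2 h and 4 h. One animal per dose and time point, scored as 0/1 (no activity) or 1/1 (noticeable activity).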

Mus musculus [2] = assay: Anticonvulsant activity in Albino mouse at 30 mg/kg, ip after 4 hrs by MES test; type: functional, organism-based; design: dose 30 mg/kg; procedure, shortened: as §1
Mus musculus [3] = assay: Anticonvulsant activity in Albino mouse by MES test at 30mg/kg, ip after 30 mins; type: functional, organism-based; procedure, shortened: as §1
Mus musculus [4] = assay: Antidepressant activity in Albino mouse assessed as duration of immobility at 10 mg/kg, ip by forced-swimming test; type: functional; settings: route intraperitoneal
Procedure, shortened: (§2)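 Porsolt forced-swim test in albino mice. Drug given ip at 0.5 ml/20 g body weight, 1 h before testing. Controls received 1% aqueous Tween 80. Each mouse was placed singly in a water-filled Plexiglas cylinder for 6 min. Immobility (floating upright with only slight movements to stay afloat) was timed over the last 4 min.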

Mus musculus [5] = assay: Anticonvulsant activity in Albino mouse at 100 mg/kg, ip after 4 hrs by MES test; type: functional, organism-based; design: dose 100 mg/kg; procedure, shortened: as §1
Mus musculus [6] = assay: Neurotoxicity in Albino mouse at 300 mg/kg, ip after 4 hrs by RotaRod test; type: toxicity, organism-based; design: dose 300 mg/kg, route intraperitoneal; settings: in vivo; procedure, shortened: as §1
Mus musculus [7] = assay: Neurotoxicity in Albino mouse at 100 mg/kg, ip after 4 hrs by RotaRod test; type: toxicity, organism-based; design: dose 100 mg/kg, route intraperitoneal; settings: in vivo; procedure, shortened: as §1
Mus musculus [8] = assay: Neurotoxicity in Albino mouse at 100 mg/kg, ip after 30 mins by RotaRod test; type: toxicity, organism-based; design: dose 100 mg/kg, route intraperitoneal; settings: in vivo, 0.5 h; procedure, shortened: as §1
Mus musculus [9] = assay: Anticonvulsant activity in Albino mouse by MES test at 300 mg/kg, ip after 30 mins; type: functional, organism-based; design: dose 300 mg/kg; procedure, shortened: as §1
Mus musculus [10] = assay: Anticonvulsant activity against metrazole-induced seizures in Albino mouse at 300 mg/kg, ip after 4 hrs by scMet assay; type: functional, organism-based; design: dose 300 mg/kg; procedure, shortened: as §1
Mus musculus [11] = assay: Anticonvulsant activity in Albino mouse by MES test at 100 mg/kg, ip after 30 mins; type: functional, organism-based; design: dose 100 mg/kg; procedure, shortened: as §1
Mus musculus [12] = assay: Anticonvulsant activity against metrazole-induced seizures in Albino mouse at 300 mg/kg, ip after 30 mins by scMet assay; type: functional, organism-based; design: dose 300 mg/kg; procedure, shortened: as §1
Mus musculus [13] = assay: Anticonvulsant activity against metrazole-induced seizures in Albino mouse at 30 mg/kg, ip after 30 mins by scMet assay; type: functional, organism-based; design: dose 30 mg/kg; procedure, shortened: as §1
Mus musculus [14] = assay: Neurotoxicity in Albino mouse at 30 mg/kg, ip after 4 hrs by RotaRod test; type: toxicity, organism-based; design: dose 30 mg/kg, route intraperitoneal; settings: in vivo; procedure, shortened: as §1
Mus musculus [15] = assay: Neurotoxicity in Albino mouse at 30 mg/kg, ip after 30 mins by RotaRod test; type: toxicity, organism-based; design: dose 30 mg/kg, route intraperitoneal; settings: in vivo, 0.5 h; procedure, shortened: as §1
Mus musculus [16] = assay: Antidepressant activity in Albino mouse assessed as duration of immobility at 10 mg/kg, ip by forced-swimming test relative to control; type: functional; settings: route intraperitoneal; procedure, shortened: as §2
Mus musculus [17] = assay: Anticonvulsant activity against metrazole-induced seizures in Albino mouse at 100 mg/kg, ip after 30 mins by scMet assay; type: functional, organism-based; design: dose 100 mg/kg; procedure, shortened: as §1
Mus musculus [18] = assay: Neurotoxicity in Albino mouse at 300 mg/kg, ip after 30 mins by RotaRod test; type: toxicity, organism-based; design: dose 300 mg/kg, route intraperitoneal; settings: in vivo, 0.5 h; procedure, shortened: as §1
Mus musculus [19] = assay: Anticonvulsant activity in Albino mouse at 300 mg/kg, ip after 4 hrs by MES test; type: functional, organism-based; design: dose 300 mg/kg; procedure, shortened: as §1
Mus musculus [20] = assay: Anticonvulsant activity against metrazole-induced seizures in Albino mouse at 30 mg/kg, ip after 4 hrs by scMet; type: functional, organism-based; design: dose 30 mg/kg; procedure, shortened: as §1

SMILES	Activity (Mus musculus [1])	Activity (Mus musculus [2])	Activity (Mus musculus [3])	Activity (Mus musculus [4])	Activity (Mus musculus [5])	Activity (Mus musculus [6])	Activity (Mus musculus [7])	Activity (Mus musculus [8])	Activity (Mus musculus [9])	Activity (Mus musculus [10])	Activity (Mus musculus [11])	Activity (Mus musculus [12])	Activity (Mus musculus [13])	Activity (Mus musculus [14])	Activity (Mus musculus [15])	Activity (Mus musculus [16])	Activity (Mus musculus [17])	Activity (Mus musculus [18])	Activity (Mus musculus [19])	Activity (Mus musculus [20])
C=CCNC(=S)N1N=C(c2ccco2)CC1c1ccco1 (configuration not stated)	Active	inactive	inactive	144 s	Active	Not Active	Not Active	Not Active	inactive	Active	inactive	inactive	inactive	Not Active	Not Active	-31.42%	inactive	Not Active	Active	inactive
S=C(Nc1ccccc1)N1N=C(c2ccco2)CC1c1ccco1 (configuration not stated)	inactive	inactive	inactive	181 s	inactive	Not Active	Not Active	Not Active	inactive	inactive	inactive	Active	inactive	Not Active	Not Active	-13.81%	Active	Not Active	inactive	inactive
CCNC(=S)N1N=C(c2ccco2)CC1c1ccccc1 (configuration not stated)	inactive	inactive	inactive	139 s	inactive	Not Active	Not Active	Not Active	inactive	inactive	inactive	Active	inactive	Not Active	Not Active	-33.8%	inactive	Not Active	inactive	inactive
N[C@H]1C[C@@H]1c1ccccc1.O=S(=O)(O)O	–	–	–	57 s	–	–	–	–	–	–	–	–	–	–	–	-72.85%	–	–	–	–
c1ccc(N2N=C(c3ccco3)CC2c2ccco2)cc1 (configuration not stated)	inactive	inactive	inactive	169 s	inactive	Not Active	Not Active	Not Active	Active	inactive	Active	inactive	inactive	Not Active	Not Active	-19.52%	inactive	Not Active	inactive	inactive
c1ccc(C2CC(c3ccco3)=NN2c2ccccc2)cc1 (configuration not stated)	inactive	inactive	inactive	213 s	inactive	Not Active	Not Active	Not Active	inactive	Active	inactive	inactive	inactive	Not Active	Not Active	1.42%	inactive	Not Active	inactive	inactive
